Measurements published in ChEMBL document CHEMBL3352233, “N-[6-(4-butanoyl-5-methyl-1H-pyrazol-1-yl)pyridazin-3-yl]-5-chloro-1-[2-(4-methylpiperazin-1-yl)-2-oxoethyl]-1H-indole-3-carboxamide (SAR216471), a novel intravenous and oral, reversible, and directly acting P2Y12 antagonist” (J Med Chem, 2014).
The source made the active and inactive calls. The calls are words filed in the database; no cut-off is given here.

Legend:
[1] = test system: Rattus norvegicus; test: Ex vivo inhibition of platelet aggregation in Sprague-Dawley rat at 10 mg/kg, po after 2 hrs; format: functional; details: for inhibition in vivo at 10 mg/kg: Rattus norvegicus, Sprague-Dawley, po, 2 h
Method in brief: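 Male Sprague−Dawley rats (250−300 g), 6 per batch, are dosed by stomach tube at 10 mL/kg of a 1 mg/mL solution in 5% glucose water containing 5% Cremophor and 3% glycofurol. At 2 h, aortic blood is drawn into 3.8% citrate (1:9) under pentobarbital. PRP is prepared at 300g for 5 min. ADP aggregation is read as the 6-min absorbance AUC and expressed as % inhibition.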

[2] = Metabolic stability in human liver microsomes assessed as compound metabolism after 20 mins incubation in presence of 1 mM NADPH; format: ADME; details: liver microsomes, read-out: Drug metabolism
Method in brief: (§1)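 Hepatic microsomal fractions are incubated with compound for 20 min with 1 mM NADPH. Result is reported as % metabolized, i.e. 100 minus % unchanged compound.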

[3] = Metabolic stability in rat liver microsomes assessed as compound metabolism after 20 mins incubation in presence of 1 mM NADPH; format: ADME; details: liver microsomes, read-out: Drug metabolism; method in brief: as §1
[4] = target: P2Y purinoceptor 12 (Homo sapiens, UniProt Q9H244); test: Displacement of [33P]2MeS-ADP from P2Y12 receptor (unknown origin) transfected in CHO cells after 30 mins by scintillation counting analysis; format: cell-based
Chain of P2Y purinoceptor 12 (Q9H244 whole entry): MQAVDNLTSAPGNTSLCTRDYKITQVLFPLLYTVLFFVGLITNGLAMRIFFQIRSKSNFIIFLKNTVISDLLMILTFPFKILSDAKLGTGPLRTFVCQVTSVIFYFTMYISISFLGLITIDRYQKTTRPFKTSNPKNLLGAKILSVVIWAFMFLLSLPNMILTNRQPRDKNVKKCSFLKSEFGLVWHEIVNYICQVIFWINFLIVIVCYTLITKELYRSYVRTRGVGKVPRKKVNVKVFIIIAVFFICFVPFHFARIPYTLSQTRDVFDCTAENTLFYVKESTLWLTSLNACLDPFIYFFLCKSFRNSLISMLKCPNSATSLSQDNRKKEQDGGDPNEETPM
Method in brief: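 P2Y12-expressing CHO cells (35 × 10³/sample) in PBS with 1 mM EDTA and 0.2% BSA are exposed to compound for 30 min. [³³P]2-MeS-ADP (0.16 nM) is then added for 15 min at 20 °C, in triplicate. Filtration separates free from bound ligand, followed by scintillation counting. Nonspecific binding uses 1 mM unlabeled ADP. IC50 comes from a four-parameter logistic fit with asymptotes fixed at 0 and 100. n = 2.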

[5] = Permeability across human Caco2 cells; format: ADME, cell-based; details: Caco-2, read-out: permeability
Method in brief: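 Permeation is measured across a Caco2 cell monolayer and reported in 10⁻⁷ cm·s⁻¹.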

[6] = test system: Salmonella typhimurium; test: Mutagenicity in Salmonella typhimurium by Ames II test in presence of liver S9 fraction; format: toxicity, organism-based; details: salmonella enterica subsp. enterica serovar typhimurium
[7] = test system: Salmonella typhimurium; test: Mutagenicity in Salmonella typhimurium by Ames II test in absence of liver S9 fraction; format: toxicity, organism-based; details: salmonella enterica subsp. enterica serovar typhimurium
[8] = test system: Rattus norvegicus; test: Ex vivo inhibition of platelet aggregation in Sprague-Dawley rat at 10 mg/kg, po after 6 hrs; format: functional; details: for inhibition in vivo at 10 mg/kg: Rattus norvegicus, Sprague-Dawley, po, 6 h
Method in brief: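 Time-course study in Sprague−Dawley rats after a 10 mg/kg oral dose in glucose/Cremophor/glycofurol vehicle. Aortic citrated blood is sampled at intervals over the hours after dosing. PRP is prepared at 300g for 5 min. ADP-induced aggregation is measured as the 6-min absorbance AUC and reported as % inhibition.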

[9] = test system: Rattus norvegicus; test: Ex vivo inhibition of platelet aggregation in po dosed Sprague-Dawley rat after 2 hrs; format: functional
Method in brief: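 Oral gavage in male Sprague−Dawley rats (250−300 g, 6 per batch), vehicle 5% glucose water with 5% Cremophor and 3% glycofurol. Blood is collected 2 h after dosing from the abdominal aorta into 3.8% citrate under pentobarbital. PRP is prepared at 300g for 5 min. ADP-induced aggregation is quantified as the 6-min absorbance AUC, given as % inhibition.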

CCCC(=O)c1cnn(-c2ccc(NC(=O)c3cn(CC(=O)N4CCN(C)CC4)c4cc(C)c(Cl)cc34)cc2)c1C
inhibition in vivo at 10 mg/kg [1]: 31%
metabolised at 20 min [2]: 36%
metabolised at 20 min [3]: 23%
IC50 [4]: 34 nM
Papp [5]: 3.6 ×10⁻⁶ cm/s

CCCC(=O)c1cnn(-c2ccc(N)c(C(N)=O)c2)c1C
Activity [6]: Non-toxic
Activity [7]: Non-toxic

CCCC(=O)c1cnn(-c2ccc3c(c2)OCCN3)c1C
Activity [6]: Non-toxic
Activity [7]: Non-toxic

CCCC(=O)c1cnn(-c2ccc(NC(=O)c3cn(CC(=O)N4CCN(CC(F)F)CC4)c4ccc(C)cc34)cc2)c1C
metabolised at 20 min [2]: 64%
metabolised at 20 min [3]: 27%
IC50 [4]: 19 nM
Papp [5]: 9.3 ×10⁻⁶ cm/s

CCCC(=O)c1cnn(-c2ccc(NC(=O)c3cn(CC(=O)N4CCN(C)CC4)c4cc(C)c(Br)cc34)cc2)c1C
inhibition in vivo at 10 mg/kg [1]: 21%
metabolised at 20 min [2]: 34%
metabolised at 20 min [3]: 20%
IC50 [4]: 48 nM
Papp [5]: 2.8 ×10⁻⁶ cm/s

CCCC(=O)c1cnn(C2CCN(N)CC2)c1C
Activity [6]: Non-toxic
Activity [7]: Non-toxic

CCCC(=O)c1cnn(-c2ccc(NC(=O)c3cn(CC(=O)N4CCN(C)CC4)c4ccc(C(F)(F)F)cc34)cc2)c1C
inhibition in vivo at 10 mg/kg [1]: 26%
metabolised at 20 min [2]: 15%
metabolised at 20 min [3]: 14%
IC50 [4]: 50 nM
Papp [5]: 0.9 ×10⁻⁶ cm/s

CCCC(=O)c1cnn(-c2cnc(N)cn2)c1C
Activity [6]: Non-toxic
Activity [7]: Non-toxic

CCCC(=O)c1cnn(-c2ccc(N)c(C(=O)N(C)C)c2)c1C
Activity [6]: Toxic
Activity [7]: Non-toxic

CCCC(=O)c1cnn(-c2ccc(NC(=O)c3cn(CC(=O)N4CCN5CCN(C)C(=O)C5C4)c4ccc(Cl)cc34)cc2)c1C (single isomer, unassigned; 103)
inhibition [8]: inactive

CCCC(=O)c1cnn(-c2ccc(NC(=O)c3cn(CC(=O)N4CCN(C)CC4)c4cc(F)c(Cl)cc34)cc2)c1C
inhibition [1]: inactive
metabolised at 20 min [2]: 31%
metabolised at 20 min [3]: 21%
IC50 [4]: 48 nM
Papp [5]: 1.1 ×10⁻⁶ cm/s

CCCC(=O)c1cnn(-c2ccc(N)nn2)c1C
Activity [6]: Non-toxic
Activity [7]: Non-toxic

CCCC(=O)c1cnn(-c2ccc(NC(=O)c3cn(CC(=O)N4CCN(CCF)CC4)c4ccc(C)cc34)cc2)c1C
metabolised at 20 min [2]: 62%
metabolised at 20 min [3]: 36%
IC50 [4]: 19 nM
Papp [5]: 8.2 ×10⁻⁶ cm/s

CCCC(=O)c1cnn(-c2ccc(N)cc2)c1C
Activity [6]: Toxic
Activity [7]: Non-toxic

CCCC(=O)c1cnn([C@H]2CC[C@H](N)CC2)c1C
Activity [7]: Non-toxic

CCCC(=O)c1cnn(-c2ccc(NC(=O)c3cn(CC(=O)N4CCN(Cc5ccc(F)cc5)CC4)c4ccc(C)cc34)cc2)c1C
metabolised at 20 min [2]: 63%
metabolised at 20 min [3]: 27%
IC50 [4]: 12 nM
Papp [5]: 1.7 ×10⁻⁶ cm/s

CCCC(=O)c1cnn(-c2ccc(N)c(C(=O)O)c2)c1C
Activity [6]: Non-toxic
Activity [7]: Non-toxic

CCCC(=O)c1cnn(-c2ccc(NC(=O)c3cn(CC(=O)N4CCN(CC(=O)N(C)C)CC4)c4ccc(Cl)cc34)cc2)c1C
inhibition [1]: inactive
metabolised at 20 min [2]: 28%
metabolised at 20 min [3]: 7%
IC50 [4]: 11 nM

CCCC(=O)c1cnn(-c2ccc(NC(=O)c3cn(CC(=O)N4CCN(CCOC)CC4)c4ccc(C)cc34)cc2)c1C
metabolised at 20 min [2]: 53%
metabolised at 20 min [3]: 32%
IC50 [4]: 20 nM
Papp [5]: 7.4 ×10⁻⁶ cm/s

Cc1c(C(=O)CCC(F)(F)F)cnn1-c1ccc(NC(=O)c2cn(CC(=O)N3CCN(C)CC3)c3ccc(Cl)cc23)cc1
metabolised at 20 min [2]: 6%
metabolised at 20 min [3]: 3%
IC50 [4]: 574 nM

CCCC(=O)c1cnn(-c2ccc(N)c(C#N)c2)c1C
Activity [6]: Non-toxic
Activity [7]: Non-toxic

CCCC(=O)c1cnn(-c2ccc(N)nc2)c1C
Activity [6]: Non-toxic
Activity [7]: Non-toxic

CC(=O)Oc1cc2c(s1)CCN(C(C(=O)C1CC1)c1ccccc1F)C2 (stereo not given)
ED50 [9]: 0.46 mg/kg

CCCC(=O)c1cnn(-c2ccc(NC(=O)c3cn(CC(=O)N4CCN(Cc5cc(C)on5)CC4)c4ccc(Cl)cc34)cc2)c1C
inhibition in vivo at 10 mg/kg [8]: 60%
inhibition in vivo at 10 mg/kg [1]: 72%
metabolised at 20 min [2]: 87%
metabolised at 20 min [3]: 31%
IC50 [4]: 11 nM
Papp [5]: 0.6 ×10⁻⁶ cm/s

CCCC(=O)c1cnn(-c2ccc(O)cc2)c1C
Activity [6]: Non-toxic
Activity [7]: Non-toxic

CCCC(=O)c1cnn(-c2ccc(NC(=O)c3cn(CC(=O)N4CCN(C)C(C)C4)c4ccc(C)cc34)cc2)c1C (stereo not given)
metabolised at 20 min [2]: 65%
metabolised at 20 min [3]: 45%
IC50 [4]: 27 nM
Papp [5]: 5.5 ×10⁻⁶ cm/s

CCCC(=O)c1cnn(-c2ccc(NC(=O)c3cn(CC(=O)N4CCN(CCO)CC4)c4ccc(C)cc34)cc2)c1C
metabolised at 20 min [2]: 16%
metabolised at 20 min [3]: 17%
IC50 [4]: 41 nM
Papp [5]: 0.2 ×10⁻⁶ cm/s

CCC(=O)c1cnn(-c2ccc(NC(=O)c3cn(CC(=O)N4CCN(C)CC4)c4ccc(Cl)cc34)cc2)c1C
metabolised at 20 min [2]: 32%
metabolised at 20 min [3]: 25%
IC50 [4]: 336 nM

CCCC(=O)c1cnn(-c2cnc(N)s2)c1C
Activity [6]: Toxic
Activity [7]: Non-toxic

CCCC(=O)c1cnn(-c2ccc(NC(=O)c3cn(CC(=O)N4CCN(C)CC4)c4cc(C)c(C)cc34)cc2)c1C.Cl
inhibition in vivo at 10 mg/kg [1]: 37%
metabolised at 20 min [2]: 50%
metabolised at 20 min [3]: 52%
IC50 [4]: 39 nM
Papp [5]: 5.9 ×10⁻⁶ cm/s

CCCC(=O)c1cnn(-c2ccc(NC(=O)c3cn(CC(=O)N4CCN(CCO)CC4)c4ccc(Cl)cc34)cc2)c1C
inhibition in vivo at 10 mg/kg [1]: 22%
metabolised at 20 min [2]: 14%
metabolised at 20 min [3]: 6%
IC50 [4]: 11 nM

COC(=O)[C@H](c1ccccc1Cl)N1CCc2sccc2C1 [CLOPIDOGREL]
ED50 [9]: 2.6 mg/kg

CCCSc1nc(N[C@@H]2C[C@H]2c2ccc(F)c(F)c2)c2nnn([C@@H]3C[C@H](OCCO)[C@@H](O)[C@H]3O)c2n1 [TICAGRELOR]
metabolised at 20 min [2]: 20%
ED50 [9]: 1.59 mg/kg
Papp [5]: 7.5 ×10⁻⁶ cm/s

CCCC(=O)c1cnn(-c2ccc(N)cn2)c1C
Activity [6]: Toxic
Activity [7]: Non-toxic

CCCC(=O)c1cnn(-c2ccc(NC(=O)c3cn(CC(=O)N4CCN(C(C)C)CC4)c4ccc(C)cc34)cc2)c1C
inhibition in vivo at 10 mg/kg [1]: 15%
IC50 [4]: 82 nM

CCCC(=O)c1cnn(-c2ccc(NC(=O)c3cn(CC(=O)N4CCN(CCOC)CC4)c4ccc(Cl)cc34)cc2)c1C
inhibition in vivo at 10 mg/kg [8]: 65%
inhibition in vivo at 10 mg/kg [1]: 68%
metabolised at 20 min [2]: 47%
metabolised at 20 min [3]: 11%
IC50 [4]: 15 nM
Papp [5]: 4.3 ×10⁻⁶ cm/s
